Laboratory results as given in ChEMBL document CHEMBL1132347, “Cytotoxicity of 2,2':6',2' '-terpyridineplatinum(II) complexes against human ovarian carcinoma” (J Med Chem, 1999).
“And” between values parts separate entries of the source, which are not always exact repeats. Equal entries are not always repeated.

Columns and labels:
Format in all cases: functional, cell-based
[1] = test system: A2780; experiment: In vitro inhibition of human ovarian cell line A2780
Outline: (§1)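 Single viable cells seeded at 4000-5000/well in DMEM with 10% fetal calf serum and left to attach overnight. Compounds dissolved in water and added at once, 10 concentrations per drug, 4 wells per concentration, 96 h exposure. Cell number in treated versus control wells read by sulforhodamine B staining; IC50 is the concentration cutting absorbance by 50% relative to controls.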

[2] = test system: CH1; experiment: In vitro inhibition of human ovarian cell line, resistant to cisplatin (CH1cisR).; outline: as §1
[3] = test system: SK-OV-3; experiment: In vitro inhibition of human ovarian cell line SKOV-3.; outline: as §1
[4] = test system: CH1; experiment: In vitro inhibition of human ovarian cell line, resistant to doxorubicin (CH1doxR).; outline: as §1
[5] = test system: A2780; experiment: In vitro inhibition of human ovarian cell line, resistant to cisplatin (A2780cisR).; outline: as §1
[6] = test system: CH1; experiment: In vitro inhibition of human ovarian cell line (CH1); outline: as §1
[7] = test system: CH1; experiment: Resistance factor, (IC50 of CH1 cisR / IC50 of CH1); details: Homo sapiens; CH1cisR
[8] = test system: CH1; experiment: Resistance factor, (IC50 of CH1 doxR / IC50 of CH1); details: Homo sapiens
[9] = test system: A2780; experiment: Resistance factor, (IC50 of A2780 cisR cisR / IC50 of A2780); details: Homo sapiens

Row | IC50 [1] [µM] | IC50 [2] [µM] | IC50 [3] [µM] | IC50 [4] [µM] | IC50 [5] [µM] | IC50 [6] [µM] | Substance | Resistance factor [7] | Resistance factor [8] | Resistance factor [9]
1 | 35 | 14 | > 100 | 6 | > 100 | 6.2 | CARBOPLATIN [listing 1 of 2 here] |  |  | 
2 | 4.75 |  | 1.8 |  | 6.6 | 2.15 | 4'-chloro-2,2':6,2''-Terpyridineplatinum (II) complex [listing 1 of 4 here] |  |  | 
3 | 16 | 7.5 | 13 | 3.95 | 21.5 | 6.1 | (2,2':6',2''-terpyridine)platinum (II) complex [listing 1 of 10 here] |  |  | 
4 |  | 18 | 24 | 5.7 | > 100 | 17.5 | (2,2':6',2''-terpyridine)platinum (II) complex [listing 2 of 10 here] |  |  | 
5 | 27 | 8.9 | 13.5 | 1.5 | 25 | 7.2 | (2,2':6',2''-terpyridine)platinum (II) complex [listing 3 of 10 here] |  |  | 
6 | 5.8 | 2.1 | 9.2 | 0.85 | 6.7 | 2.1 | (2,2':6',2''-terpyridine)platinum (II) complex [listing 4 of 10 here] |  |  | 
7 |  |  |  |  |  |  | CARBOPLATIN [listing 2 of 2 here] | 2.3 | 1 | 
8 |  |  |  |  |  |  | 4'-chloro-2,2':6,2''-Terpyridineplatinum (II) complex [listing 2 of 4 here] | 1 (2×) and 1.3 | 0.3 | 1.4 and 0.6
9 | > 25 | 2.15 | 3.5 | 0.71 | 11 | 2.05 | 4'-chloro-2,2':6,2''-Terpyridineplatinum (II) complex [listing 3 of 4 here] |  |  | 
10 | 2.4 | 1.8 | 5.1 | 0.46 | 1.4 | 1.4 | 4'-chloro-2,2':6,2''-Terpyridineplatinum (II) complex [listing 4 of 4 here] |  |  | 
11 | 21.5 | 14 | > 100 | 5.4 |  | 15.5 | (2,2':6',2''-terpyridine)platinum (II) complex [listing 5 of 10 here] |  |  | 
12 | 40 | 12.5 | 17 | 5 | 92 | 14 | (2,2':6',2''-terpyridine)platinum (II) complex [listing 6 of 10 here] |  |  | 
13 | 11.5 | 4.5 | 15 | 3.75 | 23.5 | 5.2 | (2,2':6',2''-terpyridine)platinum (II) complex [listing 7 of 10 here] |  |  | 
14 | 39 | 5.8 |  | 1.05 | 29.5 | 5 | (2,2':6',2''-terpyridine)platinum (II) complex [listing 8 of 10 here] |  |  | 
15 | 0.53 | 1.2 | 2.25 | 0.5 | 8.8 | 0.4 | CISPLATIN [listing 1 of 2 here] |  |  | 
16 |  |  |  |  |  |  | (2,2':6',2''-terpyridine)platinum (II) complex [listing 9 of 10 here] | 0.9 (3×) and 1 (2×) and 1.2 (3×) |  | 1.3 [middle of 6 runs]
17 |  |  |  |  |  |  | CISPLATIN [listing 2 of 2 here] | 3 | 1.2 | 16.6
18 |  | > 100 |  | 17.5 |  | > 100 | (2,2':6',2''-terpyridine)platinum (II) complex [listing 10 of 10 here] |  |  | 
